# High-throughput results deposited in PubChem BioAssay by several laboratories.
# The list is not random: actives were taken first. Their share in the collection is about 4.9%.
# STAT3 inh = IL-6 driven STAT3 reporter inhibitors, primary screen, U3A cells, luciferase, luminescence, MLSCN library | IL-6 STAT3-luciferase reporter; host cell line lacks STAT1 | inhibition, % at 5.5 µM | actives 0.89% (n = 190,000);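 active = inhibition above the mean inhibition across all screened compounds plus 3 SD, cut at about 44% in these data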;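 also: 0% = DMSO only wells and 100% = 100 µM nifuroxazide control wells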
# NF-kB neuron act = activators of NF-kB expression in neurons, primary screen, cell-based, HTS | human neuronal cells, NF-kB reporter expression; stronger effect = higher value | fold change at 12.5 µM | actives 1.6% (n = 190,000) | AID 1239, 2008; in the data active = fold change above about 3.3
# APP 5'UTR act = activators of APP 5'UTR luciferase reporter, primary screen, SH-SY5Y cells | activation, % at 2 µM | SH-SY5Y APP 5'UTR luciferase reporter, luminescence; zero percent = DMSO vehicle wells | actives 1% (n = 190,000);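 active = activation above a set limit, based on mean plus 3 SD of controls, cut at about 140% in these data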
# STAT3 act = IL-6 driven STAT3 reporter potentiators, primary screen, U3A cells, luciferase, luminescence, MLSCN library; IL-6 STAT3-luciferase reporter; 100% = signal with IL-6 EC80 alone; actives 0.91% (n = 190,000); activation (% of control), % at 5.6 µM;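 active = activation above the screen-wide mean of compound activation plus 3 SD, cut at about 130% in these data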;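 also: 0% = background luminescence of wells with medium and substrate only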
#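 System – human U3A cells carrying STAT3-luciferase construct · Probe or stimulus – Interleukin-6, 33 ng/mL · Schedule – compound 1 h, then IL-6 6 h at 37 °C · Signal – luminescence from STAT3-driven luciferase reporter · Evaluation – percent of IL-6-only median luminescence · Benchmarks – IL-6-only high control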
# STAT1 blocker = STAT1 signaling inhibitors, primary screen, cell-based, HTS, luciferase reporter; NIH 3T3 STAT1-luciferase reporter, IFN-gamma, luminescence; inhibition, % at 5.5 µM; actives 0.35% (n = 200,000);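 active = inhibition above a set limit, the mean inhibition across all tested compounds plus 3 SD, cut at about 34% in these data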;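 also: 0% = IFN-gamma with DMSO and 100% = IFN-gamma with 300 µM nifuroxazide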
# STAT1 act = STAT1 signaling activators, primary screen, cell-based, HTS, luciferase reporter; actives 2.6% (n = 200,000); NIH 3T3 STAT1-luciferase reporter, IFN-gamma, luminescence; 100% = IFN-gamma alone, no compound; activation (% of control), % at 5.5 µM;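 active = activation above the screen-wide mean activation plus 3 SD, cut at about 130% in these data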;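 also: raw ratio to IFN-gamma control signal so 100% means no change and 0% no light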
# STAT1 act conf = STAT1 signaling activators, confirmation, cell-based, HTS, luciferase reporter; actives 97% (n = 1,200); NIH 3T3 STAT1-luciferase reporter, IFN-gamma potentiation, luminescence; 100% = IFN-gamma EC80 alone, no compound; AID 1262, 2008; shares compounds with STAT1 act; activation (% of control), % at 5.7 µM;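 active = activation above a set limit carried over from the earlier primary STAT1 screen, cut at about 140% in these data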;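 also: simple ratio to median IFN-gamma plus DMSO wells so 0% means no light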
# NFkB act = NF-kB reporter activators, TNF-alpha stimulated, counter-screen for STAT1 activator project, cell-based, HEK293T, luciferase luminescence | shares compounds with STAT1 act | 100% = TNF-alpha with vehicle only | activation (% of control), % at 5.7 µM | actives 43% (n = 1,200);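 active = activation above the mean of solvent-only control wells plus 3 SD, set per campaign, cut at about 130% in these data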;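 also: TNF-alpha given at a submaximal dose yielding about 80% of full reporter signal; values are well signal over median control so 100% means no change and 0% no light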
# STAT3 act STAT1c = STAT3 reporter activation by STAT1 hits, confirmation, counter-screen for STAT1 activator project, U3A cells, luciferase, luminescence; activation (% of control), % at 5.7 µM; IL-6; cells lack STAT1; 100 = IL-6 alone, no compound effect; actives 46% (n = 1,200); AID 1316, 2008; shares compounds with STAT1 act;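 active = activation above the solvent-only control well mean plus 3 SD, set per plate batch, cut at about 110% in these data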;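 also: 0% = no luminescence and 100% = median IL-6 plus DMSO wells; higher means more STAT3 reporter activation so hits are non-selective activators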
# * = called active by the depositor; · = no result shown.
SMILES,STAT3 inh,NF-kB neuron act,APP 5'UTR act,STAT3 act,STAT1 blocker,STAT1 act,STAT1 act conf,NFkB act,STAT3 act STAT1c
CCCN1CCc2c(sc(NC(=S)NC(=O)c3ccccc3)c2C#N)C1,-7,0.85,36,112,-20,116,·,·,·
Cc1ccc(S(=O)(=O)N2CCC(C(=O)NNC(=O)C3CC3)CC2)cc1Cl,1,1.3,6,102,3,96,·,·,·
COC(=O)c1c(NC(=O)CN2CCN(c3cccc(Cl)c3)CC2)sc(C)c1C,24,1.1,·,80,0,100,·,·,·
CCOC(=O)CSc1nc2cc3c(cc2cc1C#N)OCCO3,-7,1.2,181*,108,-78,174*,293*,143*,123*
CC(C)(C)n1ncc2c(=O)n(CC(=O)NCc3ccc(F)cc3)cnc21,-4,3.5*,169*,105,-65,160*,199*,119,127*
O=C(N[C@@H](Cc1ccc(O)cc1)C(=O)O)c1cccnc1,·,1.4,-12,·,1,100,·,·,·
Cc1cc(C(=O)CCl)c(C)n1CCc1ccccc1,-19,0.29,-14,117,13,86,·,·,·
O=C(Nc1ccc2c(c1)CCC2)c1ccc(Br)o1,14,3.3,116,93,-21,120,·,·,·
Cc1nc2c(ccc3nc(NC(=O)c4ccc5c(c4)OCCO5)sc32)s1,35,5.4*,123,72,-75,168*,230*,129,104
CC(=O)Nc1cccc(C(=O)OCC(=O)c2ccccc2Cl)c1,10,2.2,29,96,-30,128,·,·,·
Cc1ccc(/C=C/C(=O)N2CCc3ccccc32)o1,13,8.2*,168*,91,-92,180*,224*,138*,109
COc1ccc(-c2nn(-c3ccccc3)cc2N)cc1,5,4*,79,96,-68,165*,159*,120,164*
CCN(CCn1cccn1)C(=O)CCc1nnc(C2(c3ccc(Cl)cc3)CCC2)o1,6,2.3,27,100,-23,122,·,·,·
O=C(O)c1ccc(N=NN2CCCCCC2)cc1,-9,1.8,84,105,-64,157*,166*,116,120*
c1ccc(-c2csc(Nc3cccnc3)n2)nc1,6,1.4,20,98,-34,127,·,·,·
Clc1ccc2oc(-c3ccccc3)nc2c1,-20,2.1,-8,117,-34,128,·,·,·
Nc1nc2ccc(-c3nc4ccccc4o3)cc2s1,20,10*,157*,84,-57,152*,231*,130,102
C/C(=N\O)c1sc(-c2ccccc2)nc1C,4,6.4*,177*,106,-63,156*,190*,118,121*
Cc1cccc(/C(N)=N/OC(=O)COc2ccc(Cl)cc2)c1,10,1.4,9,95,-16,115,·,·,·
Cc1ccc(-n2ncc3c(NCc4ccco4)ncnc32)cc1C,8,4.7*,129,100,-58,154*,181*,140*,106
CC12COC3(C(=O)Nc4ccccc4)CC1CCC32C (centres undefined),-2,0.98,-1,104,-6,104,·,·,·
O=C(COC(=O)c1ccccc1Br)Nc1cc(S(=O)(=O)N2CCOCC2)ccc1N1CCCC1,-9,1.4,-11,109,13,87,·,·,·
Oc1ccccc1CNc1ccc2c(c1)OCCO2,15,2.1,23,91,7,92,·,·,·
C(=N\Nc1nc2ccccc2s1)/c1ccc2c(c1)OCO2,-27,3.8*,180*,118,-119,209*,272*,123,124*
CC(=O)Nc1ccc(S(=O)(=O)Nc2cccc(-c3nc4ccccc4o3)c2)cc1,27,0.95,2,82,0,100,·,·,·
SMILES,STAT3 inh,NF-kB neuron act,APP 5'UTR act,STAT3 act,STAT1 blocker,STAT1 act,STAT1 act conf,NFkB act,STAT3 act STAT1c
O=C(CCCC(=O)OCC(=O)c1cccs1)Nc1ccc(F)cc1,-1,1,7,103,-1,101,·,·,·
Cc1ccc(/C(O)=C2/C(=O)C(=O)N(Cc3cccnc3)C2c2ccccn2)cc1 (centres undefined),-1,1.2,-1,103,0,100,·,·,·
O=C(CN(c1ccccc1)S(=O)(=O)c1ccc(F)cc1)NC1CCS(=O)(=O)C1 (centres undefined),14,1.1,-20,90,1,100,·,·,·
Cc1cc(NC(=O)c2ccc3c(c2)C(=O)N(C2CCCCC2)C3=O)no1,9,1,6,96,2,98,·,·,·
CS(=O)(=O)N1CCN(c2ccc(NC(=O)c3ccc([N+](=O)[O-])o3)cc2)CC1,22,2.2,-66,90,-67,160*,98,112,89
C=CCn1c(C)cc(C(=O)CSc2nc3ccccc3o2)c1C,32,2.2,107,75,-65,160*,215*,120,103
COC(=O)CSc1nc2cc3c(cc2cc1C#N)OCO3,0,6.8*,170*,108,-61,155*,265*,147*,117*
COc1cccc(-c2cc(C(=O)N3CCCCC3C)no2)c1 (centres undefined),-22,3.6*,133,122,-59,154*,181*,134*,123*
CCC(=O)Nc1cc(C)c(NC(=O)c2ccccc2OC)cn1,16,1.6,0,89,-13,112,·,·,·
CC(=Nc1ccccc1)c1sc2ccccc2c1O,-23,6.3*,132,124,-99,190*,228*,133*,150*
Cc1cc(C)nc(NC(=O)Nc2ccc3c(c2)OCO3)c1,19,3,228*,86,-62,156*,204*,128,99
